Laboratory results from ChEMBL document CHEMBL4190233, “Exploring the cycloheptathiophene-3-carboxamide scaffold to disrupt the interactions of the influenza polymerase subunits and obtain potent anti-influenza activity” (Eur J Med Chem, 2017).

Key:
Influenza A virus = test: Antiviral activity against Influenza A virus A/PR/8/34 (H1N1) infected in MDCK cells measured after 48 hrs post infection by plaque reduction assay; type: functional, organism-based; conditions: A/Puerto Rico/8/1934(H1N1)
In short: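 MDCK cells, 5 x 10⁵/well, grown 24 h at 37 °C, washed in serum-free DMEM, then infected with A/PR/8/34 (Cambridge lineage) at 40 PFU/well for 1 h at 37 °C. Medium held TPCK-trypsin 1 μg/mL and 0.14% BSA, with compound at varied concentrations or DMSO. Overlay was the same medium plus 1.2% Avicel. At 48 h cells were formaldehyde-fixed and toluidine-blue stained. Plaques were counted against DMSO (100%).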

[1] = Cytotoxicity against MDCK cells assessed as reduction in cell viability after 48 hrs by MTT assay; type: cell-based, Canis lupus familiaris; conditions: dog
In short: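 MDCK cells, 2 x 10⁴/well, grown 24 h, then exposed to serial compound dilutions or DMSO in DMEM/10% FBS for 48 h at 37 °C. MTT (5 mg/mL in PBS) was added for 4 h, then cells were lysed in solubilization solution overnight at 37 °C and read at 620 nm.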

[2] = biological target: PA/PB1 (Influenza A virus (A/Puerto Rico/8/1934(H1N1)), UniProt P03431+P03433); test: Inhibition of Influenza A virus 6His-tagged PA (239 to 716 residues)/GST-tagged PB1 (1 to 25 residues) protein-protein interaction expressed in Escherichia coli measured after overnight incubation by ELISA
[3] = Therapeutic index, ratio of CC50 for MDCK cells to EC50 for Influenza A virus A/PR/8/34 (H1N1) infected in MDCK cells; type: toxicity, cell-based; conditions: dog, read-out: Ratio CC50/EC50

Structure (SMILES) | EC50 (Influenza A virus) | CC50 at 48 h [1] | IC50 [2] | selectivity ratio [3]
CSCC[C@H](N)C(=O)N[C@@H](CC(=O)O)C(=O)N[C@H](C(=O)N[C@@H](CC(N)=O)C(=O)N1CCC[C@H]1C(=O)N[C@H](C(=O)N[C@@H](CC(C)C)C(=O)N[C@@H](CC(C)C)C(=O)N[C@@H](Cc1ccccc1)C(=O)N[C@@H](CC(C)C)C(=O)N[C@@H](CCCCN)C(=O)N[C@H](C(=O)N1CCC[C@H]1C(=O)N[C@@H](C)C(=O)N[C@@H](CCC(N)=O)C(=O)O)C(C)C)[C@@H](C)O)C(C)C | 41 µM | > 100 µM |  | 
O=C(Nc1sc2c(c1C(=O)Nc1ccccc1O)CCCCC2)c1ccccn1 | 8.2 µM | > 250 µM | 118 µM | 
CC(C)(C)NC(=O)c1c(NC(=O)c2ccccc2O)sc2c1CCCCC2 | > 100 µM | > 250 µM | 156 µM | 
O=C(Nc1sc2c(c1C(=O)Nc1nccs1)CCCCC2)c1ccccc1O | 0.18 µM | > 250 µM | 69 µM | > 1390
O=C(Nc1sc2c(c1C(=O)Nc1ccccc1O)CCCCC2)c1ccc(Cl)cc1 | 1.8 µM | 28 µM | 26 µM | 
O=C(Nc1sc2c(c1C(=O)NCc1ccccn1)CCCCC2)c1ccccc1O | > 100 µM | > 250 µM | 33 µM | 
O=C(Nc1sc2c(c1C(=O)Nc1ccccn1)CCCCC2)c1cccc(O)c1 | 22 µM | 248 µM | 23 µM | 
O=C(Nc1sc2c(c1C(=O)Nc1ccccn1)CCCCC2)c1ccccc1O | 2.6 µM | > 250 µM | 15 µM | > 96
O=C(Nc1sc2c(c1C(=O)Nc1ccccn1)CCCCC2)c1ccc(O)cc1 | 19 µM | > 250 µM | 26 µM | 
O=C(Nc1sc2c(c1C(=O)NC1CCCCC1)CCCCC2)c1ccccc1O | > 100 µM | 172 µM | 114 µM | 
O=C(Nc1sc2c(c1C(=O)N1CCN(c3ccccn3)CC1)CCCCC2)c1ccccc1O | > 100 µM | 145 µM | 197 µM | 
O=C(Nc1sc2c(c1C(=O)NCc1ccccc1)CCCCC2)c1ccccc1O | > 100 µM | 172 µM | 191 µM | 
O=C(Nc1sc2c(c1C(=O)Nc1ccc(Cl)cc1)CCCCC2)c1ccccc1O | 1.2 µM | > 250 µM | 18 µM | > 200
O=C(Nc1sc2c(c1C(=O)Nc1ccccc1)CCCCC2)c1ccccc1O | 30 µM | > 250 µM | 58 µM | 
COc1ccccc1C(=O)Nc1sc2c(c1C(=O)Nc1ccccn1)CCCCC2 | 86 µM | 147 µM | 22 µM | 
COc1ccccc1NC(=O)c1c(NC(=O)c2ccc(Cl)cc2)sc2c1CCCCC2 | 24 µM | > 250 µM | 45 µM | 
CC(C)NC(=O)c1c(NC(=O)c2ccccc2O)sc2c1CCCCC2 | > 100 µM | > 250 µM | > 200 µM | 
Nc1ccc(C(=O)Nc2sc3c(c2C(=O)Nc2ccccn2)CCCCC3)cc1 | 0.26 µM | > 250 µM | 65 µM | 
Nc1ccccc1C(=O)Nc1sc2c(c1C(=O)Nc1ccccn1)CCCCC2 | 101 µM | > 250 µM | > 200 µM | 
COc1ccccc1C(=O)Nc1sc2c(c1C(=O)Nc1ccc(Cl)cc1)CCCCC2 | 82 µM | > 250 µM | 78 µM | 
CN1CCN(C(=O)c2c(NC(=O)c3ccccc3O)sc3c2CCCCC3)CC1 | 94 µM | > 250 µM | > 200 µM | 
O=C(Nc1sc2c(c1C(=O)Nc1ccc(F)cc1)CCCCC2)c1ccccc1O | 1.2 µM | > 250 µM | 20 µM | > 200
NC(=O)c1ncn([C@@H]2O[C@H](CO)[C@@H](O)[C@H]2O)n1 [RIBAVIRIN] | 10 µM | > 250 µM |  | 
